The source made the active and inactive calls. No cut-off for these calls is given here.
Assays:
[1] = Antiproliferative activity against human HCT116 cells assessed as inhibition of cell viability after 72 hrs by MTT assay; format: functional, cell-based; conditions: HCT-116, 72 h
[2] = Antiproliferative activity against human MCF7 cells assessed as inhibition of cell viability after 72 hrs by MTT assay; format: functional, cell-based; conditions: MCF7, 72 h
MCF7 [3] = experiment: Induction of phenotypic changes in human MCF7 cells assessed as distortion at 4 uM after 24 hrs by inverted light microscopic method; format: functional, cell-based
How it was run: (§1)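 MCF-7 cells were incubated 24 h with 2, 4 or 8 µM compound, with an untreated group as control. Cell morphology (distortion, blebbing, shrinkage, rounding, necrosis) was examined under an inverted light microscope at ×200.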

MCF7 [4] = experiment: Induction of phenotypic changes in human MCF7 cells assessed as membrane blebbing at 4 uM after 24 hrs by inverted light microscopic method; format: functional, cell-based; how it was run: as §1
MCF7 [5] = experiment: Induction of necrosis in human MCF7 cells at 8 uM after 24 hrs by inverted light microscopic method; format: functional, cell-based; how it was run: as §1
MCF7 [6] = experiment: Induction of apoptosis in human MCF7 cells assessed as early apoptotic cells at 2 uM after 48 hrs by annexin V staining-based flow cytometric analysis (reference value: 0.5%); format: functional
MCF7 [7] = experiment: Induction of apoptosis in human MCF7 cells assessed as late apoptotic cells at 2 uM after 48 hrs by annexin V staining-based flow cytometric analysis (reference value: 11%); format: functional
MCF7 [8] = experiment: Induction of apoptosis in human MCF7 cells assessed as necrotic cells at 2 uM after 48 hrs by annexin V staining-based flow cytometric analysis (reference value: 5.65%); format: functional
MCF7 [9] = experiment: Induction of apoptosis in human MCF7 cells assessed as early apoptotic cells at 4 uM after 48 hrs by annexin V staining-based flow cytometric analysis (reference value: 0.5%); format: functional
MCF7 [10] = experiment: Induction of apoptosis in human MCF7 cells assessed as late apoptotic cells at 4 uM after 48 hrs by annexin V staining-based flow cytometric analysis (reference value: 11%); format: functional
MCF7 [11] = experiment: Induction of apoptosis in human MCF7 cells assessed as necrotic cells at 4 uM after 48 hrs by annexin V staining-based flow cytometric analysis (reference value: 5.65%); format: functional
MCF7 [12] = experiment: Induction of apoptosis in human MCF7 cells assessed as viable cells at 4 uM after 48 hrs by annexin V staining-based flow cytometric analysis (reference value: 82.85%); format: functional; conditions: MCF7, 48 h, read-out: Activity
MCF7 [13] = experiment: Induction of apoptosis in human MCF7 cells assessed as early apoptotic cells at 8 uM after 48 hrs by annexin V staining-based flow cytometric analysis (reference value: 0.5%); format: functional
MCF7 [14] = experiment: Induction of apoptosis in human MCF7 cells assessed as necrotic cells at 8 uM after 48 hrs by annexin V staining-based flow cytometric analysis (reference value: 5.65%); format: functional
MCF7 [15] = experiment: Induction of apoptosis in human MCF7 cells assessed as viable cells at 8 uM after 48 hrs by annexin V staining-based flow cytometric analysis (reference value: 82.85%); format: functional; conditions: MCF7, 48 h, read-out: Activity
[16] = biological target: T1, Histone-lysine N-methyltransferase EHMT2 (Homo sapiens) (UniProt Q96KQ7); experiment: Inhibition of G9a in human MCF7 cells assessed as decrease in trimethylation level of H3K9 after 48 hrs by Western blot method; format: cell-based
T1 sequence (whole entry): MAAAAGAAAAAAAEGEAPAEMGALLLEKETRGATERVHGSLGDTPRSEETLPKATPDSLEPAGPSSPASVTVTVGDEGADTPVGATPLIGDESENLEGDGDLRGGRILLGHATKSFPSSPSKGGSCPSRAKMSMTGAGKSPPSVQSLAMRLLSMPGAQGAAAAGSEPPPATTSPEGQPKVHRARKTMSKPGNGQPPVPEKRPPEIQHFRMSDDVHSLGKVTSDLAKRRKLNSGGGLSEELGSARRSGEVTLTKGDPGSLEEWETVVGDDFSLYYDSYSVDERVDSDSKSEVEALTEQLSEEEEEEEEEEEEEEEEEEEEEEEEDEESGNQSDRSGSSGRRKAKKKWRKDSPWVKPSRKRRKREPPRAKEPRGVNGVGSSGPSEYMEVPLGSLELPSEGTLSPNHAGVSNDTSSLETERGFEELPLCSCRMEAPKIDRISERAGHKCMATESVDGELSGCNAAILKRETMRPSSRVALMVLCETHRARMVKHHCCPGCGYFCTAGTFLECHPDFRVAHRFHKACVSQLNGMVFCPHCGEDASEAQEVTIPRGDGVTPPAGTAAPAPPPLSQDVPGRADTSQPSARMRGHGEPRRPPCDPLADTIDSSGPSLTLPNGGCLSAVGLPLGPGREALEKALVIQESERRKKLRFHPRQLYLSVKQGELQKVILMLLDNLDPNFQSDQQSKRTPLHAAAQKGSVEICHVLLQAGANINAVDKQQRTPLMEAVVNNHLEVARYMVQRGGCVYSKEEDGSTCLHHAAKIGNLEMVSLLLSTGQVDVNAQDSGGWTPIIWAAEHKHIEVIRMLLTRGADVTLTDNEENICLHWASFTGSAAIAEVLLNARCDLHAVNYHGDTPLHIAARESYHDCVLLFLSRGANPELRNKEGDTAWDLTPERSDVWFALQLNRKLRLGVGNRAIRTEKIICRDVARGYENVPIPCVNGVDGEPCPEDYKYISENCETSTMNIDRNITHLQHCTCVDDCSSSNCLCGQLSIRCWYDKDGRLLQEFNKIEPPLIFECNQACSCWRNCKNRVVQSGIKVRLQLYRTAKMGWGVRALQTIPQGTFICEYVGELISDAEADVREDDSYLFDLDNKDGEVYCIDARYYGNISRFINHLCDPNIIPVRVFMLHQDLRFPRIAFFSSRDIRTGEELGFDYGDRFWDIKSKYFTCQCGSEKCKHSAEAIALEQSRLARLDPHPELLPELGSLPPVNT

Mus musculus [17] = experiment: Tmax in mouse at 10 mg/kg, po after 5 mins to 24 hrs by LC-MS/MS analysis; conditions: in vivo
Mus musculus [18] = experiment: Cmax in mouse at 10 mg/kg, po after 5 mins to 24 hrs by LC-MS/MS analysis; conditions: in vivo
Mus musculus [19] = experiment: Clearance in mouse at 10 mg/kg, po after 5 mins to 24 hrs by LC-MS/MS analysis; conditions: in vivo
Mus musculus [20] = experiment: Half life in mouse at 10 mg/kg, iv after 2 mins to 24 hrs by LC-MS/MS analysis; conditions: in vivo
Mus musculus [21] = experiment: Clearance in mouse at 10 mg/kg, iv after 2 mins to 24 hrs by LC-MS/MS analysis; conditions: in vivo
Mus musculus [22] = experiment: Volume of distribution in mouse at 10 mg/kg, po after 5 mins to 24 hrs by LC-MS/MS analysis; conditions: in vivo
Mus musculus [23] = experiment: Volume of distribution in mouse at 10 mg/kg, iv after 2 mins to 24 hrs by LC-MS/MS analysis; conditions: in vivo

inhibition [16]: Dose-dependent effect
Tmax (Mus musculus [17]): 6.7 h
Cmax (Mus musculus [18]): 0.0707 µg/mL
CL/F (Mus musculus [19]): 15.2 L/h/kg
half-life (Mus musculus [20]): 6.9 h
clearance (Mus musculus [21]): 8.1 L/h/kg
Vd (Mus musculus [22]): 90.7 L/kg
Vd (Mus musculus [23]): 80.2 L/kg
Compound: O=C1c2ccccc2-c2onc3c(N4CCCCC4)cc(NCCN4CCCC4)c1c23
IC50 [1]: 3.18 µM
IC50 [2]: 4.52 µM
Activity (MCF7 [3]): Active
Activity (MCF7 [4]): Active
Activity (MCF7 [5]): Active
Activity (MCF7 [6]): 0.3%
Activity (MCF7 [7]): 18.25%
Activity (MCF7 [8]): 3.2%
Activity (MCF7 [9]): 0.8%
Activity (MCF7 [10]): 26.05%
Activity (MCF7 [11]): 3.1%
viability at 4 µM (MCF7 [12]): 70%
Activity (MCF7 [13]): 2.75%
Activity (MCF7 [14]): 0.75%
viability at 8 µM (MCF7 [15]): 66.5%

From ChEMBL document CHEMBL3856284, “Discovery, design and synthesis of 6H-anthra[1,9-cd]isoxazol-6-one scaffold as G9a inhibitor through a combination of shape-based virtual screening and structure-based molecular modification” (Bioorg Med Chem, 2016)
